According to ChEMBL document CHEMBL1144695, “Synthesis and evaluation of novel polyaminocarboxylate-based antitumor agents” (J Med Chem, 2008):

Columns and labels:
HeLa = assay: Cytotoxicity against human HeLa cells after 72 hrs by MTS assay; assay type: functional, cell-based
Procedure, shortened: (§1)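 Cells attached 24 h before dosing: HeLa at 2000 cells/well in MEM with 10% FBS, and HT29 at 5000 cells/well in RPMI-1640 with 10% FBS. At least five serial dilutions were added for 72 h at 37 °C in 5% CO2. MTS/PMS was then added for 3 h and absorbance read at 490 nm, relative to untreated solvent controls. Runs were at least triplicate, and IC50 came from nonlinear regression.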

HT-29 = assay: Cytotoxicity against human HT29 cells after 72 hrs by MTS assay; assay type: functional, cell-based; conditions: HT-29, 72 h; procedure, shortened: as §1
MRC5 = assay: Induction of proliferation in human MRC5 cells; assay type: functional; parameters: unit: fraction of untreated control
Procedure, shortened: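 Normal MRC-5 lung fibroblasts were grown in EMEM with 10% FBS, seeded at 5000 cells/well and allowed 24 h to attach. Chelators at 50 µM were given for 72 h at 37 °C in 5% CO2. Read-out was MTS/PMS for 3 h, with absorbance at 490 nm expressed as a fraction of untreated solvent controls. Runs were at least triplicate.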

Compound	IC50 (HeLa)	IC50 (HT-29)	Activity (MRC5)
O=C(O)CNCCN1CCN(CC(=O)O)CCN(CC(=O)O)CC1	5.7 µM	4.7 µM	2
O=C(O)CN(CCN(CC(=O)O)CC(=O)O)CCN(CC(=O)O)CC(=O)O [PENTETIC ACID]	264 µM	39.1 µM	–
O=C(O)CN1CCN(CCN(CC(=O)O)Cc2ccccc2)CCN(CC(=O)O)CC1	4.4 µM	2.6 µM	2
O=C(O)CNC(Cc1ccc([N+](=O)[O-])cc1)CN1CCN(CC(=O)O)CCN(CC(=O)O)CC1 (stereo unspecified)	7.1 µM	5 µM	2
CC(=O)N(O)CCCCCNC(=O)CCC(=O)N(O)CCCCCNC(=O)CCC(=O)N(O)CCCCCN [DEFEROXAMINE]	> 50 µM	36.1 µM	–
O=C(O)CN1CCN(CCN(CC(=O)O)Cc2ccc([N+](=O)[O-])cc2)CCN(CC(=O)O)CC1	8.4 µM	6.8 µM	2
O=C(O)CNC(Cc1ccc(Nc2ccc([N+](=O)[O-])c3nonc23)cc1)CN1CCN(CC(=O)O)CCN(CC(=O)O)CC1 (stereo unspecified)	–	–	2
O=C(O)CN1CCN(CC(=O)O)CCN(CC(Cc2ccc([N+](=O)[O-])cc2)N(CC(=O)O)CC(=O)O)CC1 (stereo unspecified)	> 100 µM	45.7 µM	–
O=C(O)CN1CCN(CCN(CC(=O)O)CC(=O)O)CCN(CC(=O)O)CC1	–	7.3 µM	2
